Assay results taken from ChEMBL document CHEMBL3864135, “Synthesis and pharmacological evaluation of functionalized isoindolinones on GABA-activated chloride currents in rat cerebellum granule cells in culture” (Bioorg Med Chem Lett, 2016).

Assays:
[1] = Solubility of the compound in ethanol; format: physicochemical
[2] = Solubility of the compound in DMSO; format: physicochemical
[3] = Solubility of the compound in water; format: physicochemical; settings: buffer
[4] = Solubility of the compound in phosphate buffer at pH 3.2; format: physicochemical
[5] = target: T1, Gamma-aminobutyric acid receptor subunit alpha-1/beta-2/beta-3/gamma-2 (Rattus norvegicus) (UniProt P18508+P62813+P63079+P63138); assay: Agonist activity at GABA alpha1beta2beta3gamma2 receptor Bzd binding site in Sprague-Dawley rat cerebellar granule cells assessed as increase in GABA-activated chloride currents at 1 uM by whole-cell patch clamp technique relative to control
Summary of the method: (§1)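 Whole-cell patch clamp on cultured rat cerebellar granule cells. Peak, rapidly desensitizing chloride current evoked by 10 μM GABA, recorded with and without test compound. Compounds applied at 1 μM, or at 0.47 μM where solubility limited. Change expressed as percent of the current with GABA alone (E %), mean ± SEM. Student's t-test against GABA alone.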

[6] = target: T1, Gamma-aminobutyric acid receptor subunit alpha-1/beta-2/beta-3/gamma-2 (Rattus norvegicus); assay: Inverse agonist activity at GABA alpha1beta2beta3gamma2 receptor Bzd binding site in Sprague-Dawley rat cerebellar granule cells assessed as decrease in GABA-activated chloride currents at 1 uM by whole-cell patch clamp technique relative to control; summary of the method: as §1
[7] = Drug metabolism assessed as decarboxylated metabolite formation; format: ADME
[8] = target: T1, Gamma-aminobutyric acid receptor subunit alpha-1/beta-2/beta-3/gamma-2 (Rattus norvegicus); assay: Inverse agonist activity at GABA alpha1beta2beta3gamma2 receptor Bzd binding site in Sprague-Dawley rat cerebellar granule cells assessed as decrease in GABA-activated chloride currents at 0.47 uM by whole-cell patch clamp technique relative to control; summary of the method: as §1

Compound	solubility [1]	solubility [2]	solubility [3]	solubility [4]	Efficacy [5] [%]	Efficacy [6] [%]	Drug metabolism [7] [%ID]	Efficacy [8] [%]
CN1CCN(C(=O)CC2c3ccccc3C(=O)N2c2ccc(Cl)cn2)CC1.Cl (stereo not given)	Soluble	Soluble	Soluble	Soluble	18	–	–	–
Cc1ccc(N2C(=O)c3ccccc3C2CC(=O)N2CCN(C)CC2)nc1.Cl (stereo not given)	Soluble	Soluble	Soluble	Soluble	21	–	–	–
COc1ccc(N2CCN(C(=O)CC3c4ccccc4C(=O)N3c3ccc([N+](=O)[O-])cn3)CC2)cc1.Cl (stereo not given)	Soluble	Soluble	Soluble	Soluble	–	21	–	–
Cl.O=C(CC1c2ccccc2C(=O)N1c1ccc([N+](=O)[O-])cn1)N1CCN(c2ccc(Cl)cc2)CC1 (stereo not given)	Soluble	Soluble	Soluble	Soluble	–	36	–	–
Cc1ccc(N2CCN(C(=O)CC3c4ccccc4C(=O)N3c3ccc([N+](=O)[O-])cn3)CC2)cc1.Cl (stereo not given)	Soluble	Insoluble	Soluble	Soluble	–	–	–	–
Cl.O=C(CC1c2ccccc2C(=O)N1c1ccc([N+](=O)[O-])cn1)N1CCN(c2ccc(F)cc2)CC1 (stereo not given)	Soluble	Soluble	Soluble	Soluble	–	–	–	–
CN1CCN(C(=O)OC2c3nccnc3C(=O)N2c2ccc(Cl)cn2)CC1 (stereo not given) [ZOPICLONE]	–	–	–	–	58	–	50	–
CN1CCN(C(=O)CC2c3ccccc3C(=O)N2c2ccc(N)cn2)CC1.Cl (stereo not given)	Soluble	Insoluble	Soluble	Soluble	–	–	–	23
Cl.O=C(CC1c2ccccc2C(=O)N1c1ccc([N+](=O)[O-])cn1)N1CCN(c2ccccc2)CC1 (stereo not given)	Soluble	Soluble	Soluble	Soluble	–	27	–	–
CN1CCN(C(=O)CC2c3ccccc3C(=O)N2c2ccccn2)CC1.Cl (stereo not given)	Soluble	Soluble	Soluble	Soluble	20	–	–	–
CN1CCN(C(=O)CC2c3ccccc3C(=O)N2c2ccc(Br)cn2)CC1.Cl (stereo not given)	Soluble	Soluble	Soluble	Soluble	26	–	–	–
CN1CCN(C(=O)CC2c3ccccc3C(=O)N2c2ccc([N+](=O)[O-])cn2)CC1.Cl (stereo not given)	Soluble	Soluble	Soluble	Soluble	34	–	–	–
